81 molecules from PubChem BioAssay AID488828 (Molecular Libraries Program, Specialized Chemistry Center, …, 2010) can be followed below.

A word on the IC50: it is the concentration that gives 50% inhibition.

Calls of active or inactive are those of the source.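 The calls were made as follows: active = IC50 at or below 10 µM; inactive = the rest.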 Some results are limits rather than exact numbers.

Transitional endoplasmic reticulum ATPase (Homo sapiens), sequence (P55072 whole entry, looked up): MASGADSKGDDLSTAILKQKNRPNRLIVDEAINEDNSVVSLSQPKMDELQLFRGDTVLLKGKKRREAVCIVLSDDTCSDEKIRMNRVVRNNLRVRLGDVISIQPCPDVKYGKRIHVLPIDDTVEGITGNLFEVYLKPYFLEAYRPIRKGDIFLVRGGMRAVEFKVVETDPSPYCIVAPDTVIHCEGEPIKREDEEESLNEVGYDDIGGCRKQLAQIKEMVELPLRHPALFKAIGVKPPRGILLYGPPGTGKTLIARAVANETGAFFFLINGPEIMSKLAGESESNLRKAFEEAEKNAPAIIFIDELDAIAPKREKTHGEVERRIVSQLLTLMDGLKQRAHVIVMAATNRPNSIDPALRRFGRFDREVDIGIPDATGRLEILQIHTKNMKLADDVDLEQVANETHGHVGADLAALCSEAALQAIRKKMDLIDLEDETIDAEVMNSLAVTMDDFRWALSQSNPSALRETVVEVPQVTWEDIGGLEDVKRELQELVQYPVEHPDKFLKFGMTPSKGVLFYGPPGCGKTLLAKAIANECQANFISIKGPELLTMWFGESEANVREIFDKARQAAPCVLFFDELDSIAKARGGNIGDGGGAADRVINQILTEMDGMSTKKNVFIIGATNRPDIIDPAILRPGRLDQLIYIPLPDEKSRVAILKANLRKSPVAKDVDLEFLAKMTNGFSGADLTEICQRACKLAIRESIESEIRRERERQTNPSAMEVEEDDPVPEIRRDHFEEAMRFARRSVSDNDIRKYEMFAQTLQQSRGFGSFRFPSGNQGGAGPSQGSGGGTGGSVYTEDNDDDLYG

The target of the first experiment is Transitional endoplasmic reticulum ATPase (Homo sapiens) (UniProt P55072). Description: inhibition of purified VCP ATP hydrolysis – biochemical, hit optimization round 2, SAR follow-up (AID 488828). As to conditions: purified p97 ATPase, Kinase-Glo ATP luminescence. In outline: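 Test system: Purified human p97 (valosin-containing protein) ATPase | Technique: Kinase-Glo Plus luminescence of residual ATP | Timing: 10 min room-temperature enzyme–compound preincubation, 30 min 37 °C ATP reaction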
Regarding `Clc1nc(NCc2ccccc2Cl)c2ccccc2n1`, the IC50 was > 30 µM (inactive).
On to `CCOC(=O)NC(NC(=O)OCC)C(=O)c1ccc(F)cc1`, for which the IC50 is > 30 µM (inactive).
For `COc1ccc(C)cc1NC(=O)c1[nH]c(C)c(C(C)=O)c1C`, the IC50 is > 30 µM (inactive).
On the same count and under the same terms, then `Fc1cccc2c(NCc3ccccc3)nc(NCc3ccccc3)nc12`, with 3.1 µM; and `FC(F)(F)c1ccc2c(NCc3ccccc3)nc(NCc3ccccc3)nc2c1`, with 9.1 µM.
In the case of `Brc1ccc2c(NCc3ccccc3)nc(NCc3ccccc3)nc2c1`, the IC50 result was “inactive”.
Same read-out and setting: under `COc1c(Cl)cccc1Nc1nc(NCc2ccccc2)c2ccccc2n1` stands 0.9 µM.
The same measure, in the same setting: then `Cc1ccc(Nc2nc(NCc3ccccc3)c3ccccc3n2)cc1F`, with 0.9 µM; and `Fc1ccccc1CNc1nc(Cl)nc2ccccc12`, with > 30 µM (inactive).
In the case of `COc1ccc2c(NCc3ccccc3)nc(NCc3ccccc3)nc2c1`, the IC50 was 5.7 µM.
Regarding `Fc1cccc(CNc2nc(Nc3cccc(Cl)c3)nc3ccccc23)c1`, the IC50 was 1.2 µM.
For the molecule `Clc1nc(NCc2ccccc2Br)c2ccccc2n1`, the IC50 is > 30 µM (inactive).
Same read-out and setting: then `Fc1ccc(CNc2nc(Cl)nc3ccccc23)cc1`, with > 30 µM (inactive); and `Cc1cc(F)cc(Nc2nc(NCc3ccccc3)c3ccccc3n2)c1`, with 0.7 µM; and `c1ccc(CNc2nc(N3CCOc4ccccc43)nc3ccccc23)cc1`, with 0.6 µM.
With `CC(C)(C)NC(=O)Nc1ccc2nccnc2c1`, the IC50 is > 30 µM (inactive).
Regarding `Fc1ccc(CNc2nc(Nc3cccc(Cl)c3)nc3ccccc23)cc1`, the IC50 is 1.5 µM.
`COc1cccc2c(NCc3ccccc3)nc(NCc3ccccc3)nc12`: the IC50 is 0.6 µM.
Turning to `O=C(NCc1ccco1)c1cc(S(=O)(=O)N2CCOCC2)ccc1Cl`, the IC50 was > 30 µM (inactive).
The same measure, in the same setting: under `Fc1ccccc1CNc1nc(Nc2cccc(Cl)c2)nc2ccccc12` stands 1.8 µM.
On the same count and under the same terms, then `Fc1ccccc1-c1nc(NCc2ccccc2)c2ccccc2n1`, with 1.1 µM; and `CCN(CC)c1ccc2cc(-c3nc4ccccc4[nH]3)c(=O)oc2c1`, with 1.4 µM.
The same measure, in the same setting: then `COc1ccc(F)cc1Nc1nc(NCc2ccccc2)c2ccccc2n1`, with 6.7 µM.
With `c1ccc(Nc2nc(Nc3ccccc3)c3ccccc3n2)cc1`, the IC50 was 2.6 µM.
Same read-out and setting: then `CN1CCN(S(=O)(=O)c2ccc(NC(=O)c3cccc(S(=O)(=O)N4CCCC4)c3)cc2)CC1`, with > 30 µM (inactive); and `O=[N+]([O-])c1cccc(Nc2nc(NCc3ccccc3)c3ccccc3n2)c1`, with 5.2 µM.
Consider `COc1ccc(CNc2nc(Nc3cccc(Cl)c3)nc3ccccc23)cc1`, for which the IC50 was 2.3 µM.
As to `COc1ccc2nc(NCc3ccccc3)nc(NCc3ccccc3)c2c1`, the IC50 is 7.5 µM.
Still for that read-out and setting: under `Cc1ccccc1CNc1nc(Cl)nc2ccccc12` stands > 30 µM (inactive); under `Fc1cccc(CNc2nc(Cl)nc3ccccc23)c1`, > 30 µM (inactive); under `Clc1nc(NCc2cccc(Br)c2)c2ccccc2n1`, > 30 µM (inactive).
For `Ic1cccc(Nc2nc(NCc3ccccc3)c3ccccc3n2)c1`, the IC50 is 5.2 µM.
Still for that read-out and setting: under `Cc1ccccc1CNc1nc(Nc2cccc(Cl)c2)nc2ccccc12` stands 4.2 µM; under `Clc1ccc2c(NCc3ccccc3)nc(NCc3ccccc3)nc2c1`, 5.5 µM.
Same read-out and setting: under `COc1cc2nc(NCc3ccccc3)nc(NCc3ccccc3)c2cc1OC` stands 4.4 µM; under `COc1cccc(CNc2nc(Cl)nc3ccccc23)c1`, > 30 µM (inactive); under `Cc1cccc(CNc2nc(Cl)nc3ccccc23)c1`, > 30 µM (inactive).
The same measure, in the same setting: under `Clc1ccc(CNc2nc(Cl)nc3ccccc23)cc1` stands > 30 µM (inactive); under `COc1ccc(Cl)cc1Nc1nc(NCc2ccccc2)c2ccccc2n1`, 1.1 µM; under `Clc1cccc(Nc2nc(NCc3ccc(Br)cc3)c3ccccc3n2)c1`, 7.4 µM.
As to `Cc1ccc(CNc2nc(Cl)nc3ccccc23)cc1`, the IC50 was > 30 µM (inactive).
On the same count and under the same terms, then `COc1cccc(CNc2nc(Nc3cccc(Cl)c3)nc3ccccc23)c1`, with 1 µM.
Still for that read-out and setting: under `COc1ccc(Nc2nc(Nc3ccc(OC)cc3)c3ccccc3n2)cc1` stands “inactive”; under `O=C(C1CCCN(S(=O)(=O)c2cnc[nH]2)C1)N(CCc1ccccc1)Cc1ccccc1` (stereo unspecified), > 30 µM (inactive).
On to `Cc1ccc(CNc2nc(Nc3cccc(Cl)c3)nc3ccccc23)cc1`, for which the IC50 was 1.4 µM.
The same measure, in the same setting: then `Clc1cccc2nc(NCc3ccccc3)nc(NCc3ccccc3)c12`, with 2.2 µM.
Consider `Fc1cccc2nc(NCc3ccccc3)nc(NCc3ccccc3)c12`, for which the IC50 was 1.2 µM.
The same measure, in the same setting: then `Clc1ccc(CNc2nc(Nc3cccc(Cl)c3)nc3ccccc23)cc1`, with 2.8 µM; and `COc1c(F)cccc1Nc1nc(NCc2ccccc2)c2ccccc2n1`, with 1.7 µM.
Consider `Clc1cccc(Nc2nc(NCc3ccccc3Br)c3ccccc3n2)c1`, for which the IC50 is 4 µM.
With `Cc1ccc(C2=[N+]([O-])C3(CCCCC/C3=N\O)N(O)C2(C)C)o1` (stereo unspecified), the IC50 was > 30 µM (inactive).
Still for that read-out and setting: under `CC1(C)N(O)CC(c2cccs2)=[N+]1[O-]` stands > 30 µM (inactive).
Still for that read-out and setting: under `Clc1ccc2nc(NCc3ccccc3)nc(NCc3ccccc3)c2c1` stands 1.6 µM; under `Fc1ccc2nc(NCc3ccccc3)nc(NCc3ccccc3)c2c1`, 4.7 µM; under `Brc1cccc2c(NCc3ccccc3)nc(NCc3ccccc3)nc12`, 3.3 µM.
Same read-out and setting: under `Cc1cccc(CNc2nc(Nc3cccc(Cl)c3)nc3ccccc23)c1` stands 2.3 µM; under `COc1ccccc1CNc1nc(Cl)nc2ccccc12`, > 30 µM (inactive).
With `Cc1ccc(Cl)cc1Nc1nc(NCc2ccccc2)c2ccccc2n1`, the IC50 was 0.8 µM.
Still for that read-out and setting: under `c1ccc(CNc2nc(N3CCNc4ccccc43)nc3ccccc23)cc1` stands 0.4 µM; under `Clc1nc(NCc2ccc(Br)cc2)c2ccccc2n1`, > 30 µM (inactive).
Still for that read-out and setting: then `O=C1C(C=NCC2CCCO2)=C(O)c2ccccc21` (stereo unspecified), with > 30 µM (inactive); and `Cc1c(F)cccc1Nc1nc(NCc2ccccc2)c2ccccc2n1`, with 0.9 µM.
Regarding `COc1ccc(CNc2nc(Cl)nc3ccccc23)cc1`, the IC50 was > 30 µM (inactive).
Turning to `c1ccc(CNc2nc(N3CCc4ccccc43)nc3ccccc23)cc1`, the IC50 was 2 µM.
On the same count and under the same terms, under `N#Cc1ccc2c(NCc3ccccc3)nc(NCc3ccccc3)nc2c1` stands “inactive”; under `Cc1ccc(F)cc1Nc1nc(NCc2ccccc2)c2ccccc2n1`, 0.8 µM; under `CC(C)n1c2ccccc2c2nnc(SCC(=O)OCN3C(=O)c4ccccc4C3=O)nc21`, > 30 µM (inactive).
Still for that read-out and setting: then `c1ccc(CNc2nc(N3CCCc4ccccc43)nc3ccccc23)cc1`, with 4.4 µM; and `COc1ccccc1CNc1nc(Nc2cccc(Cl)c2)nc2ccccc12`, with 1.6 µM.
On the same count and under the same terms, under `CC(=O)Nc1ccc(NC(=O)c2ccccc2F)cc1` stands > 30 µM (inactive).
As for `COc1ccc(Nc2nc(NCc3ccccc3)c3ccccc3n2)cc1F`, the IC50 is 0.9 µM.
Regarding `O=S(=O)(NC1CCCCC1)c1ccc(Br)cc1`, the IC50 was > 30 µM (inactive).
As for `Clc1cccc(Nc2nc(NCc3cccc(Br)c3)c3ccccc3n2)c1`, the IC50 was 3.7 µM.
Regarding `Clc1cccc(CNc2nc(Cl)nc3ccccc23)c1`, the IC50 is > 30 µM (inactive).
For the molecule `CC(C)Sc1oc(-c2ccco2)nc1S(=O)(=O)c1ccc(F)cc1`, the IC50 was 3 µM.
The same measure, in the same setting: then `Clc1cccc(CNc2nc(Nc3cccc(Cl)c3)nc3ccccc23)c1`, with 5 µM; and `Cc1ccc2c(NCc3ccccc3)nc(NCc3ccccc3)nc2c1`, with 2.2 µM; and `Cc1c(Cl)cccc1Nc1nc(NCc2ccccc2)c2ccccc2n1`, with 0.7 µM.
Same read-out and setting: then `Fc1ccc2c(NCc3ccccc3)nc(NCc3ccccc3)nc2c1`, with 2.6 µM; and `Clc1cccc(Nc2nc(NCc3ccccc3Cl)c3ccccc3n2)c1`, with 4.7 µM.

Still in this experiment, the particulars now being: purified p97 ATPase, Kinase-Glo ATP luminescence; at 30 µM (top of the series).
On to `Clc1ccc(Nc2nc(Nc3cccc(Cl)c3)nc3ccccc23)cc1`, for which the inhibition result is “inactive”.
